Screening data from PubChem.
KCNQ1 block – inhibitors of human KCNQ1 potassium channel; P51787; CHO-K1 KCNQ1, FluxOR thallium flux fluorescence; active compounds read high; B-score at 10 µM; actives 1.3% (n = 310,000); AID 2642;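 active = compounds whose thallium flux B-score, printed positive for inhibition, exceeds three library SD while starting fluorescence stays within three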;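 note: channel opened by potassium depolarization with thallium stimulus after 20 min compound exposure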
Target sequence (P51787 whole entry, looked up): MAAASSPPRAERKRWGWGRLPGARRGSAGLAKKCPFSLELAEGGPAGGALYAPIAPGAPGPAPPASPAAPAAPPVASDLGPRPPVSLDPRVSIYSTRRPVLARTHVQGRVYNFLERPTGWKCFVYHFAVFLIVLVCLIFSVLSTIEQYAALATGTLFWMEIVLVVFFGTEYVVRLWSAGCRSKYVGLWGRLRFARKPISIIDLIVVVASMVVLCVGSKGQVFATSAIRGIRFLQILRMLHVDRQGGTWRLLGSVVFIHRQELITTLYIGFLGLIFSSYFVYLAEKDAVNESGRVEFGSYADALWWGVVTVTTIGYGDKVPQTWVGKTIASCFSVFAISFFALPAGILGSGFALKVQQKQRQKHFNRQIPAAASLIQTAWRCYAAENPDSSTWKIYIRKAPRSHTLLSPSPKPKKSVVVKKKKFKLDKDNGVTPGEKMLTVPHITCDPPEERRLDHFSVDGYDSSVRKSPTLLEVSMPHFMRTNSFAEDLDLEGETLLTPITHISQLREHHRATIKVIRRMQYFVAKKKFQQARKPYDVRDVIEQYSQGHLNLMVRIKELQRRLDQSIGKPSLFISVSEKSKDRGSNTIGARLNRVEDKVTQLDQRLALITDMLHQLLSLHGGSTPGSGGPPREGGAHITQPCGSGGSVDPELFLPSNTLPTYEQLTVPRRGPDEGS
KCNK3 inh – human KCNK3 channel inhibition, primary screen | B-score at 10 µM | actives 0.84% (n = 340,000) | CHO-KCNK3 thallium flux, FluxOR fluorescence; active compounds read low | AID 602410;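 active = B-score under library mean minus 4 SD, starting fluorescence ratio at most library mean plus 5 SD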;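 note: more negative B-score means stronger inhibition of thallium flux through KCNK3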
KCNQ1 pot – human KCNQ1 channel potentiation or activation; P51787; CHO-K1 KCNQ1, thallium flux FluxOR fluorescence; active compounds read high; B-score at 10 µM; actives 0.35% (n = 310,000); AID 2648;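 active = fluorescence ratio B-score, a plate-corrected score, at least three library SD, with initial intensity B-score within 5 SD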
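System: CHO-K1 cells stably expressing KCNQ1 / Medium: assay buffer for compound exposure, DMSO matched across wells / Reagent: thallium- and potassium-containing depolarizing buffer / Compound: one concentration, matched DMSO / Incubation: 20 min compound pretreatment at room temperature / Measured by: kinetic FluxOR fluorescence, 10 s baseline plus 110 s post-stimulus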
KCNK9 inh – blocks the human KCNK9 two-pore domain potassium channel; Q9NPC2; HEK293 KCNK9, FluxOR thallium flux fluorescence; active compounds read low; AID 488922; actives 1.2% (n = 310,000); B-score at 10 µM;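 active = ratio B-score over 3 SD below the library mean, with starting fluorescence within 5 SD of its mean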;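 note: negative B-score means less thallium flux so channel inhibition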
hERG rescue – shields human hERG channel from block by proarrhythmic agents; Q12809; activation (rescue from dofetilide block), less the hit threshold, % at 10 µM; actives 0.51% (n = 310,000); CHO-hERG, FluxOR thallium flux, dofetilide IC70 present;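 active = activation above the mean of controls blocked by dofetilide plus 5 SD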;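 note: thallium influx through hERG after potassium depolarization seen as dye fluorescence rise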
Large screens that a line does not name were inactive. The list is not random: actives were taken first. Their share in the collection is about 3.1%.

Cc1cc2c(Nc3ccc(O)cc3)ncnc2s1	none
CCC(C)(C(=O)NC1CCCCC1)N(C(=O)CNC(C)=O)c1c(C)n(C)n(-c2ccccc2)c1=O (configuration not stated)	none
CCCCNC(=O)C(C#N)c1nc2ccccc2nc1N1CCN(Cc2ccc3c(c2)OCO3)CC1 (configuration not stated)	none (no result: KCNQ1 block, KCNQ1 pot, KCNK9 inh, hERG rescue)
CCOc1cc(C)c(-c2onc(C(F)(F)F)c2-c2csc(C)n2)c(O)c1	KCNQ1 block 8
c1ccc(-c2csc(N3CCN(c4ccccn4)CC3)n2)cc1	KCNK9 inh -6.7
COC(=O)CNC(c1ccccc1Cl)c1cc(Br)ccc1NS(=O)(=O)c1ccc(C)cc1 (configuration not stated)	KCNK9 inh -6.82
CCC(NC(=O)c1[nH]c(C)c(C(C)=O)c1C)c1ccc(Br)cc1 (configuration not stated)	KCNQ1 block 6
COc1ccc(-n2c(=S)[nH]c3ccccc3c2=S)cc1	KCNQ1 pot 16
CCOC(=O)c1ccccc1NC(=O)COC(=O)c1ccc(OCC(=O)N2CCOCC2)c(OCC)c1	none (no result: KCNQ1 block, KCNQ1 pot, KCNK9 inh, hERG rescue)
CCNc1ccc(Br)cc(C(=O)/C=C/c2c(Cl)cccc2Cl)c1=O	KCNQ1 block 6, KCNK3 inh -9
COc1ccc(NC(=O)c2nc[nH]c2C(=O)N2CCN(c3ccccc3)CC2)cc1	hERG rescue 5.7
NS(=O)(=O)c1ccc(CCNC(=O)CSc2ccc3ccccc3c2)cc1	hERG rescue 11
O=C(NCc1ccccc1)C(=O)Nc1nc(C23CC4CC(CC(C4)C2)C3)cs1	KCNQ1 pot 10, hERG rescue 17.5
COc1cccc(C(=O)NC(=S)N2c3ccccc3CC2C)c1OC (configuration not stated)	none
CCOc1ccc(C(=O)CCC(=O)NNC(=O)CCN2CCN(c3ccccc3)CC2)cc1	none (no result: KCNQ1 block, KCNQ1 pot, KCNK9 inh, hERG rescue)
N#C/C(=C(/O)CCl)c1nc2c(s1)CCc1ccccc1-2	KCNQ1 block 6
O=C(CSc1nc2ccc(Nc3nc(N4CCCC4)nc(N4CCCC4)n3)cc2s1)NCc1ccco1	KCNQ1 block 8
O=C(COC(=O)c1cccnc1Cl)Nc1ccc2c(c1)OCCO2	hERG rescue 37.3
Cc1ccc(S(=O)(=O)N(C)CC(O)Cn2c3ccccc3c3ccccc32)cc1 (configuration not stated)	none
Cc1ccc(S(=O)(=O)N2CCOCC2)cc1NC(=O)COc1cccc(Oc2ccccc2)c1	KCNQ1 block 6
CNC(=O)COC(=O)c1ccccc1C(=O)c1ccc(Cl)c([N+](=O)[O-])c1	KCNQ1 block 6
Fc1ccccc1N1CCN(c2nc(-c3cccs3)nc3ccccc23)CC1	KCNK9 inh -7.6
O=C(NC1CCCC1)C(c1cccnc1)N(C(=O)c1ccco1)c1ccc(F)cc1 (configuration not stated)	none
O=c1c2ccccc2nc(-c2ccc(Cl)cc2Cl)n1O	none
Cc1cc(C(F)(F)F)nn2cnnc12	none
O=C(O)C(Cc1ccccc1N(CCO)CCO)N1C(=O)c2ccccc2C1=O (configuration not stated)	none (no result: KCNQ1 block, KCNQ1 pot, KCNK9 inh, hERG rescue)
COc1ccc(OCc2nc3ccccc3n2C(C)C)cc1	none
O=C(CCc1ccccc1)N[C@@H]1c2ccccc2CC[C@H]1OCc1ccccc1	none (no result: KCNQ1 block, KCNQ1 pot, KCNK9 inh, hERG rescue)
COc1cc(/C=C2/C(=O)N(c3ccc(Br)cc3)N=C2C)cc(OC)c1OC	KCNQ1 block 8
COc1ccc(C(C(=O)NC2CCCCC2)N(Cc2ccco2)C(=O)c2snc(C(N)=O)c2N)cc1 (configuration not stated)	KCNQ1 block 9
CCCCN1C(=O)C2ON(c3ccccc3C)C(c3ccco3)C2C1=O (configuration not stated)	KCNK3 inh -9
CN(C(=S)NC(=O)c1ccc(F)cc1)C1CCCCC1	KCNQ1 pot 8
O=C(O)CN1C(=O)c2cccc(Oc3ccc(Cl)cc3)c2C1=O	KCNK9 inh -6.79
Cc1ccc(NC(=O)CNCC2CCCCC2)cc1S(=O)(=O)N(C)C	none
CC1Cc2ccccc2N1C(=S)NC(=O)c1ccc(Cl)cc1Cl (configuration not stated)	KCNQ1 pot 24, hERG rescue 32
O=C(CC(=O)c1ccccc1O)c1cccc(F)c1	KCNQ1 pot 37
Cc1cc(C(=O)NNC2CC(=O)N(c3ccc4ccccc4c3)C2=O)c(C)o1 (configuration not stated)	hERG rescue 5.0
Oc1ccc(Cl)cc1CNCc1ccc(Cl)cc1	none (no result: KCNQ1 block, KCNQ1 pot, KCNK9 inh, hERG rescue)
COc1cc2c(cc1OC)CN(c1nc(-c3cccnc3)nc3ccccc13)CC2	KCNK9 inh -7.5
CCOc1ccc(-c2csc(/C(C#N)=C\c3ccc(O)c([N+](=O)[O-])c3)n2)cc1	KCNQ1 block 6
COCCNC(=O)c1ccccc1NC(=O)c1ccc(Cl)c(S(=O)(=O)Nc2ccc(C)cc2C)c1	none
COc1ccc2c(c1)O[C@H](c1ccc3c(c1)OCO3)[C@@H](OC(=O)N[C@H](C)C1CCCCC1)C2=O	none (no result: KCNK3 inh)
CC(=O)Oc1ccc(C)cc1-n1nc2ccccc2n1	none
CCCCCCCCNC(C)C(O)c1ccc(SC(C)C)cc1 (configuration not stated)	KCNQ1 block 6
CCOC(=O)[C@@H]1[C@H]2COc3ccc(Br)cc3[C@@H]2N2C(=O)N(c3cccc(Cl)c3)C(=O)[C@]12C	none
O=C(Oc1c(Br)cc([N+](=O)[O-])cc1Br)c1cccnc1	KCNQ1 block 7
COc1ccc(-c2[nH]ncc2N=Nc2cc(C)cc(C)c2)cc1	none
COc1cccc(C2=NN(C(=O)c3ccc(C)o3)C(O)(C(F)(F)F)C2)c1 (configuration not stated)	none
Cc1ccc(Cl)cc1N1CCN(C(=O)C2(S(=O)(=O)c3ccc(Cl)cc3)CC2)CC1	KCNQ1 block 6
CCOc1ccc(/C=C2\CCCc3c2nc2ccccc2c3C(=O)O)cc1OC	KCNQ1 block 19
CC(C)c1ccc(NC(=O)C(c2ccccc2)N(Cc2ccco2)C(=O)CC2NC(=O)NC2=O)cc1 (configuration not stated)	KCNQ1 block 8
Cc1ccc(S(=O)(=O)N2CCN(C(=O)COC(=O)CCOc3ccc(C(C)(C)C)cc3)CC2)cc1	KCNQ1 block 6
CNC(=S)N/N=C(\C)c1ccc(C)c(C)c1	none
CC(C)CNC(=O)/C=C/C=C/c1ccc2c(c1)OCO2	none (no result: KCNQ1 block, KCNQ1 pot, KCNK9 inh, hERG rescue)
CN(C(=S)NC(=O)c1ccccc1)C1CCCCC1	KCNQ1 pot 11, hERG rescue 15.1
Cc1ccc(NC(=O)c2cccs2)cc1S(=O)(=O)Nc1cccc(Cl)c1	KCNK9 inh -7.8
COc1ccc(CCN(C)C(=O)COc2ccc(C(=O)c3ccccc3)cc2)cc1OC	none
CCCCCn1c(SCc2ccncc2)nc2cc(C(=O)NCc3ccco3)ccc2c1=O	KCNQ1 block 10
O=C(OCCSCCOC(=O)C1CC=CCC1)C1CC=CCC1 (configuration not stated)	none (no result: KCNQ1 block, KCNQ1 pot, KCNK9 inh, hERG rescue)
CC1(C)CC2CC(C)(CN2C(=S)NC(=O)c2ccccc2Cl)C1 (configuration not stated)	KCNQ1 pot 27, hERG rescue 38.9
O=C(CSc1n[nH]c(=O)n1-c1ccc2c(c1)OCCO2)Nc1ccccc1	none
